Results of several laboratories.
Lines come from different studies, so protocols differ.
Cell line: A549
Read-out: cell growth or viability

SMILES | technique | tested at | time | endpoint | result
C=C(c1ccc(C(=O)O)cc1)c1cc2c(cc1C)C(C)(C)CCC2(C)C | MTT |  | 72 h | EC50 | 58 µM
COc1ccc(-c2nc(NN=C3C(=O)Nc4ccc(F)cc43)c3ccccc3n2)cc1OC |  | 30 µM |  | inhibition | 4.9%
CC1=C(C(=O)OC(C)C)C(c2cccc([N+](=O)[O-])c2)C(C(=O)OC2CN(C(c3ccccc3)c3ccccc3)C2)=C(N)N1 (stereo not shown) | CCK-8 | 100 µM | 72 h | viability | < 50%
O=C(CN1C(=O)/C(=C/c2ccc(C(F)(F)F)cc2)SC1=S)Nc1ccccc1 | MTT | 10 µM |  | inhibition | 27.8%
COc1ccc2c(c1)C(=NNc1nnc(Cc3ccccc3)c3ccccc13)C(=O)N2 |  | 30 µM |  | inhibition | 13.5%
COC(=O)C1=C(C)NC(C)=C(C(=O)OCCN(C)Cc2ccccc2)C1c1cccc([N+](=O)[O-])c1 (stereo not shown) | CCK-8 | 100 µM | 72 h | viability | < 50%
CCCCc1nc(Cl)c(CO)n1Cc1ccc(-c2ccccc2-c2nn[nH]n2)cc1 | MTT |  | 72 h | EC50 | 63 µM
COc1cccc(NC(=O)CN2C(=O)/C(=C/c3ccccc3)SC2=S)c1 | MTT | 10 µM |  | inhibition | 26.3%
Cn1c(=O)c(NN=C2C(=O)Nc3ccc(Cl)cc32)nc2ccccc21 |  | 30 µM |  | inhibition | 27.1%
CC(C)=CCC[C@](C)(O)[C@H]1CC[C@]2(C)[C@@H]1[C@H](O)C[C@@H]1[C@@]3(C)CC[C@H](O[C@@H]4O[C@H](CO)[C@@H](O)[C@H](O)[C@H]4O[C@@H]4O[C@H](CO)[C@@H](O)[C@H](O)[C@H]4O)C(C)(C)[C@@H]3CC[C@]12C | MTT |  | 72 h | IC20 | > 100 µM
O=C(CN1C(=O)/C(=C/c2cccc(O)c2)SC1=S)Nc1ccccc1 | MTT | 10 µM |  | inhibition | 14.5%
COC(C)(C)CCC[C@](C)(O)[C@H]1CC[C@]2(C)[C@@H]1[C@H](O)C[C@@H]1[C@@]3(C)CC[C@H](O)C(C)(C)[C@@H]3CC[C@]12C | MTT |  | 72 h | IC80 | 35.9 µM
COc1cccc2c1C(=O)c1c(O)c3c(c(O)c1C2=O)C[C@@](O)(C(=O)CO)C[C@@H]3O[C@H]1C[C@H](N)[C@H](O)[C@H](C)O1 | MTT |  | 72 h | GI50 | 5.66 µM
CC/C(=C(\c1ccccc1)c1ccc(OCCN(C)C)cc1)c1ccccc1 | ATP luminescence |  | 72 h | EC90 | 26.1 µM
CC(C)c1ccc(/C=C2\SC(=S)N(CC(=O)Nc3ccccc3)C2=O)cc1 | MTT | 10 µM |  | inhibition | 22.5%
COc1ccc2c(c1)C(=NNc1ncnc3cc(OC)c(OC)cc13)C(=O)N2 |  | 10 µM |  | inhibition | -10.4%
CNS(=O)(=O)Nc1nccc(Cc2c(C)c3ccc(Oc4ncccn4)cc3oc2=O)c1F | CCK-8 |  |  | GI50 | 5.07 µM
COc1cccc2c1C(=O)c1c(O)c3c(c(O)c1C2=O)C[C@@](O)(C(=O)CO)C[C@@H]3O[C@H]1C[C@H](N)[C@H](O)[C@H](C)O1 | SRB |  | 48 h | GI50 | < 10 µg/mL
O=C(CN1C(=O)/C(=C/c2ccc(Cl)cc2Cl)SC1=S)Nc1ccccc1 | MTT | 10 µM |  | inhibition | 4.43%
